Measured values taken from ChEMBL document CHEMBL2177013, “Synthesis and biological evaluation of tylophorine-derived dibenzoquinolines as orally active agents: exploration of the role of tylophorine e ring on biological activity” (J Med Chem, 2012).
pEC50: −log10 of the molar value.

Experiments:
[1] = tested on: HepG2; test: Growth inhibition of human HepG2 cells; format: functional
How it was run: (§1)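 Cells seeded per well: NUGC-3 4500, HONE-1 6000, MCF-7 6500, NCI-H460 2500, HepG2 10000, A549 5000; A549 grown in RPMI 1640 with 2 g/L NaHCO₃, 2 mM L-glutamine and 10% FBS. GI₅₀ = concentration giving 50% growth inhibition, mean of at least three experiments each in duplicate. Paclitaxel served as positive control.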

[2] = tested on: MCF7; test: Growth inhibition of human MCF7 cells; format: functional; how it was run: as §1
[3] = Growth inhibition of human HONE1 cells; format: functional; how it was run: as §1
[4] = tested on: NCI-H460; test: Growth inhibition of human NCI-H460 cells; format: functional; how it was run: as §1
[5] = tested on: A549; test: Growth inhibition of human A549 cells; format: functional; how it was run: as §1
[6] = tested on: NUGC-3; test: Growth inhibition of human NUGC3 cells; format: functional; how it was run: as §1
[7] = tested on: Transmissible gastroenteritis virus; test: Antiviral activity against Transmissible gastroenteritis virus infected in ST cells pre-treated 2 hrs before virus infection measured 6 hrs post virus infection by immunofluorescent assay; format: functional, organism-based; settings: Alphacoronavirus 1, ST
How it was run: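 ST cells, with or without 2 h compound pretreatment (10 concentrations), infected with TGEV at MOI 10. Immunofluorescence with anti-spike and anti-nucleocapsid antibodies at 6 hpi. EC50 from dose–response curves, mean of at least three experiments, each in duplicate.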

[8] = Cytotoxicity against mouse RAW264.7 cells; format: cell-based
How it was run: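 RAW264.7 cells stimulated with LPS/IFNγ and compound-treated in parallel with the NO assay; CC50 taken as concentration giving 50% inhibition of cell growth. Mean of at least three experiments, each in duplicate.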

[9] = tested on: RAW264.7; test: Antiinflammatory activity in mouse RAW264.7 cells assessed as inhibition of LPS-induced nitric oxide production incubated for 18 hrs by nitrate/nitrite assay; format: functional, cell-based; settings: RAW264.7, 18 h
How it was run: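 RAW264.7 seeded 65000 cells/well, cultured 24 h, then medium replaced with complete medium containing IFNγ (20 ng/mL)/LPS (5 μg/mL) plus compound at various concentrations for 18 h; nitric oxide measured by Nitrate/Nitrite kit. EC50 as mean of at least three experiments, each in duplicate.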

Compound | GI50 [1] | GI50 [2] | GI50 [3] | GI50 [4] | GI50 [5] | GI50 [6] | pEC50 [7] | CC50 [8] | pEC50 [9]
CCCN1CCc2c(c3cc(OC)c(OC)cc3c3c(OC)c(OC)c(OC)cc23)C1 | 0.86 µM | 0.62 µM | 0.96 µM | 0.49 µM | 0.79 µM | 0.54 µM | 6.11 | – | –
CCCCN1Cc2c(c3ccc(OC)cc3c3cc(OC)c(OC)cc23)C(O)C1 (stereo not given) | 1.85 µM | 2.33 µM | 3 µM | 1.48 µM | 1.32 µM | 1.86 µM | 5.53 | – | –
COc1cc2c3c(c4cc(OC)c(OC)cc4c2cc1OC)CN(CC1OCCO1)CC3 | 41 µM | 22.4 µM | 22.1 µM | 18.5 µM | 31.5 µM | 19.1 µM | < 4.30 | – | –
CCCN1Cc2c(c3cc(OC)c(OC)cc3c3cc(OC)c(OC)cc23)C(O)C1 (stereo not given) | 1.68 µM | 1.02 µM | 1.74 µM | 1.08 µM | 1.19 µM | 0.73 µM | 6.17 | > 4 µM | 5.66
COc1cc2c3c(c4cc(OC)c(OC)cc4c2cc1OC)CN(CCC1OCCO1)CC3 | 6.49 µM | 4.6 µM | 6.13 µM | 4.15 µM | 4.82 µM | 4.95 µM | 4.50 | – | –
COc1cc2c3c(c4cc(OC)c(OC)cc4c2cc1OC)CN(CCCO)CC3 | 16.9 µM | 7.14 µM | 16.6 µM | 9.41 µM | 5.47 µM | 6.63 µM | 4.71 | – | –
COc1cc2c3c(c4cc(OC)c(OC)cc4c2cc1OC)CN(CCCN)CC3 | 36.9 µM | 15.3 µM | 21.1 µM | 11.7 µM | 6.04 µM | 10.3 µM | 4.63 | – | –
CCCN1CCc2c(c3cc(OC)ccc3c3cc(OC)c(OC)cc23)C1 | 4.48 µM | 3.75 µM | 5.56 µM | 3.82 µM | 4.64 µM | 4.63 µM | 5.05 | – | –
CCCN1CCc2c(c3ccc(OC)cc3c3cc(OC)c(OC)cc23)C1 | 3.17 µM | 2.83 µM | 3.31 µM | 2.4 µM | 2.95 µM | 2.94 µM | 5.06 | – | –
